In ChEMBL document CHEMBL5058577, “EUbOPEN Chemogenomics Library 2 (Multiplex)” (2022):

Test system: HEK-293T
Experiment: Multiplex assay against HEK293T
Format: toxicity, cell-based
Details: human
Summary of the method: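 Live cells carried four stains from seeding: Hoechst33342, BioTracker Green Microtubule Cytoskeleton Dye, MitoTracker Red and Annexin V Alexa Fluor 680. They were imaged on a CQ1 microscope at 37°C and 5% CO2 after compound addition. Using CellPathfinder machine-learning gating, cells were split into Hoechst high-intensity objects or normal cells, normal cells into healthy, pyknosed or fragmented nuclei, and pyknosed cells into mitotic or apoptotic; tubulin, mitochondrial-mass and membrane-permeability phenotypes are per cents of healthy-nucleus cells.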

[1] = 12 h, 1 µM, compound concentration 1 uM, replicate 1
[2] = 12 h, 1 µM, compound concentration 1 uM, replicate 2
[3] = 12 h, 10 µM, compound concentration 10 uM, replicate 1
[4] = 12 h, 10 µM, compound concentration 10 uM, replicate 2
[5] = 24 h, 1 µM, compound concentration 1 uM, replicate 1
[6] = 24 h, 1 µM, compound concentration 1 uM, replicate 2
[7] = 24 h, 10 µM, compound concentration 10 uM, replicate 1
[8] = 24 h, 10 µM, compound concentration 10 uM, replicate 2
[9] = 48 h, 1 µM, compound concentration 1 uM, replicate 1
[10] = 48 h, 1 µM, compound concentration 1 uM, replicate 2
[11] = 48 h, 10 µM, compound concentration 10 uM, replicate 1
[12] = 48 h, 10 µM, compound concentration 10 uM, replicate 2

Structure (SMILES): NCCc1cn(S(=O)(=O)c2c(Cl)nc3sccn23)c2ccccc12.O=C(O)C(=O)O
- Population Apoptotic (%) [1]: 37%
- Population Fragmented Nuclei (%) [1]: 5%
- Population Healthy Nuclei (%) [1]: 83%
- Population Hoechst High Intensity Objects (%) [1]: 7%
- Population Membrane Permeable-Phenotype (%) [1]: 0%
- Population Mitochondria Different-Phenotype (%) [1]: 53%
- Population Mitotic Cells (%) [1]: 62%
- Population Normal (%) [1]: 92%
- Population Pyknosed Nuclei (%) [1]: 11%
- Population Tubulin-Different-Phenotype (%) [1]: 40%
- Total Cell Count [1]: 446
- Population Apoptotic (%) [2]: 52%
- Population Fragmented Nuclei (%) [2]: 8%
- Population Healthy Nuclei (%) [2]: 78%
- Population Hoechst High Intensity Objects (%) [2]: 8%
- Population Mitochondria Different-Phenotype (%) [2]: 66%
- Population Mitotic Cells (%) [2]: 47%
- Population Normal (%) [2]: 91%
- Population Pyknosed Nuclei (%) [2]: 13%
- Population Tubulin-Different-Phenotype (%) [2]: 34%
- Total Cell Count [2]: 316
- Population Apoptotic (%) [3]: 63%
- Population Fragmented Nuclei (%) [3]: 8%
- Population Healthy Nuclei (%) [3]: 49%
- Population Hoechst High Intensity Objects (%) [3]: 22%
- Population Membrane Permeable-Phenotype (%) [3]: 0%
- Population Mitochondria Different-Phenotype (%) [3]: 96%
- Population Mitotic Cells (%) [3]: 36%
- Population Normal (%) [3]: 77%
- Population Pyknosed Nuclei (%) [3]: 42%
- Population Tubulin-Different-Phenotype (%) [3]: 88%
- Total Cell Count [3]: 292
- Population Apoptotic (%) [4]: 64%
- Population Healthy Nuclei (%) [4]: 67%
- Population Hoechst High Intensity Objects (%) [4]: 25%
- Population Mitochondria Different-Phenotype (%) [4]: 97%
- Population Mitotic Cells (%) [4]: 35%
- Population Normal (%) [4]: 74%
- Population Pyknosed Nuclei (%) [4]: 23%
- Population Tubulin-Different-Phenotype (%) [4]: 82%
- Total Cell Count [4]: 209
- Population Apoptotic (%) [5]: 33%
- Population Fragmented Nuclei (%) [5]: 9%
- Population Healthy Nuclei (%) [5]: 79%
- Population Hoechst High Intensity Objects (%) [5]: 6%
- Population Membrane Permeable-Phenotype (%) [5]: 1%
- Population Mitochondria Different-Phenotype (%) [5]: 28%
- Population Mitotic Cells (%) [5]: 66%
- Population Normal (%) [5]: 93%
- Population Pyknosed Nuclei (%) [5]: 11%
- Population Tubulin-Different-Phenotype (%) [5]: 26%
- Total Cell Count [5]: 585
- Population Apoptotic (%) [6]: 41%
- Population Fragmented Nuclei (%) [6]: 12%
- Population Healthy Nuclei (%) [6]: 78%
- Population Hoechst High Intensity Objects (%) [6]: 4%
- Population Mitochondria Different-Phenotype (%) [6]: 46%
- Population Mitotic Cells (%) [6]: 58%
- Population Normal (%) [6]: 95%
- Population Pyknosed Nuclei (%) [6]: 8%
- Population Tubulin-Different-Phenotype (%) [6]: 19%
- Total Cell Count [6]: 438
- Population Apoptotic (%) [7]: 74%
- Population Fragmented Nuclei (%) [7]: 14%
- Population Healthy Nuclei (%) [7]: 37%
- Population Hoechst High Intensity Objects (%) [7]: 34%
- Population Membrane Permeable-Phenotype (%) [7]: 2%
- Population Mitochondria Different-Phenotype (%) [7]: 83%
- Population Mitotic Cells (%) [7]: 25%
- Population Normal (%) [7]: 65%
- Population Pyknosed Nuclei (%) [7]: 48%
- Population Tubulin-Different-Phenotype (%) [7]: 44%
- Total Cell Count [7]: 310
- Population Apoptotic (%) [8]: 75%
- Population Healthy Nuclei (%) [8]: 62%
- Population Mitochondria Different-Phenotype (%) [8]: 95%
- Population Mitotic Cells (%) [8]: 24%
- Population Pyknosed Nuclei (%) [8]: 22%
- Population Tubulin-Different-Phenotype (%) [8]: 76%
- Total Cell Count [8]: 195
- Population Apoptotic (%) [9]: 23%
- Population Fragmented Nuclei (%) [9]: 16%
- Population Healthy Nuclei (%) [9]: 77%
- Population Hoechst High Intensity Objects (%) [9]: 3%
- Population Membrane Permeable-Phenotype (%) [9]: 0%
- Population Mitochondria Different-Phenotype (%) [9]: 22%
- Population Mitotic Cells (%) [9]: 76%
- Population Normal (%) [9]: 96%
- Population Pyknosed Nuclei (%) [9]: 6%
- Population Tubulin-Different-Phenotype (%) [9]: 19%
- Total Cell Count [9]: 972
- Population Apoptotic (%) [10]: 47%
- Population Fragmented Nuclei (%) [10]: 12%
- Population Healthy Nuclei (%) [10]: 82%
- Population Hoechst High Intensity Objects (%) [10]: 5%
- Population Membrane Permeable-Phenotype (%) [10]: 1%
- Population Mitochondria Different-Phenotype (%) [10]: 23%
- Population Mitotic Cells (%) [10]: 52%
- Population Normal (%) [10]: 94%
- Population Pyknosed Nuclei (%) [10]: 5%
- Population Tubulin-Different-Phenotype (%) [10]: 14%
- Total Cell Count [10]: 678
- Population Apoptotic (%) [11]: 53%
- Population Fragmented Nuclei (%) [11]: 27%
- Population Healthy Nuclei (%) [11]: 24%
- Population Hoechst High Intensity Objects (%) [11]: 62%
- Population Membrane Permeable-Phenotype (%) [11]: 11%
- Population Mitochondria Different-Phenotype (%) [11]: 74%
- Population Mitotic Cells (%) [11]: 46%
- Population Normal (%) [11]: 37%
- Population Pyknosed Nuclei (%) [11]: 47%
- Population Tubulin-Different-Phenotype (%) [11]: 55%
- Total Cell Count [11]: 294
- Population Apoptotic (%) [12]: 78%
- Population Fragmented Nuclei (%) [12]: 19%
- Population Healthy Nuclei (%) [12]: 47%
- Population Hoechst High Intensity Objects (%) [12]: 47%
- Population Membrane Permeable-Phenotype (%) [12]: 1%
- Population Mitochondria Different-Phenotype (%) [12]: 75%
- Population Mitotic Cells (%) [12]: 21%
- Population Normal (%) [12]: 52%
- Population Pyknosed Nuclei (%) [12]: 33%
- Population Tubulin-Different-Phenotype (%) [12]: 52%
- Total Cell Count [12]: 212
